Measured values reported in ChEMBL document CHEMBL1140232, “Surprising alteration of antibacterial activity of 5"-modified neomycin against resistant bacteria” (2008).
Values after ≈ are worked out from the molar mass of the structure shown.

Legend:
[1] = test system: Escherichia coli; test: Antibacterial activity against aminoglycoside-susceptible Escherichia coli ATCC 25922 after 12 to 18 hrs; format: functional
Summary of the method: (§1)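 Broth microdilution. Bacterial suspension adjusted with broth to absorbance 0.08–0.1 at 625 nm, diluted further in broth, and mixed in wells with 2-fold serial dilutions of compound. Plates incubated at 35°C for 12–18 h. MIC is the lowest concentration inhibiting growth; each determination repeated at least three times.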

[2] = test system: Staphylococcus aureus; test: Antibacterial activity against aminoglycoside-susceptible Staphylococcus aureus ATCC 25923 after 12 to 18 hrs; format: functional; summary of the method: as §1
[3] = test system: Escherichia coli; test: Antibacterial activity against aminoglycoside-susceptible Escherichia coli TG1 after 12 to 18 hrs; format: functional; summary of the method: as §1
[4] = test system: Escherichia coli; test: Antibacterial activity against Escherichia coli TG1 pSF815 plasmid encoded for AAC(6')/APH(2') after 12 to 18 hrs; format: functional; summary of the method: as §1
[5] = test system: Escherichia coli; test: Antibacterial activity against Escherichia coli TG1 pTZ19U-3 plasmid encoded for APH(3')-1 after 12 to 18 hrs; format: functional; summary of the method: as §1
[6] = test system: Enterococcus; test: Activity of Enterococcus APH(3')-3a
[7] = test system: Enterococcus; test: Ratio of kcat to Km of Enterococcus APH(3')-3a
[8] = test system: Escherichia coli; test: Antibacterial activity against Escherichia coli TG1 pET28a plasmid encoded for APH(3')-3a after 12 to 18 hrs; format: functional; summary of the method: as §1

| MIC [1] [µg/mL] | MIC [2] [µg/mL] | MIC [3] [µg/mL] | MIC [4] [µg/mL] | MIC [5] [µg/mL] | Km [6] [µM] | Vmax [6] [µmol/min/mg] | kcat [6] [s⁻¹] | kcat/Km [7] [×10⁴ /M/s] | MIC [8] [µg/mL] | Compound |
| --- | --- | --- | --- | --- | --- | --- | --- | --- | --- | --- |
| 32 (≈ 43.1 µM) | 1 (≈ 1.35 µM) | 16 (≈ 21.6 µM) | 64 (≈ 86.3 µM) | ≥ 2000 | 75 | 0.7 | 0.35 | 0.47 | 64 (≈ 86.3 µM) | NCCCC[C@@H](N)C(=O)NC[C@H]1O[C@@H](O[C@@H]2[C@@H](O)[C@H](N)C[C@H](N)[C@H]2O[C@H]2O[C@H](CN)[C@@H](O)[C@H](O)[C@H]2N)[C@H](O)[C@@H]1O[C@H]1O[C@@H](CN)[C@@H](O)[C@H](O)[C@H]1N |
| 8 (≈ 11.4 µM) | 1 (≈ 1.43 µM) | 8 (≈ 11.4 µM) | 16 (≈ 22.8 µM) | ≥ 2000 | 57 | 0.93 | 0.47 | 0.82 | 64 (≈ 91.3 µM) | NC[C@@H]1O[C@H](O[C@H]2[C@@H](O)[C@H](O[C@@H]3[C@@H](O)[C@H](N)C[C@H](N)[C@H]3O[C@H]3O[C@H](CN)[C@@H](O)[C@H](O)[C@H]3N)O[C@@H]2CNC(=O)[C@H](N)CO)[C@H](N)[C@@H](O)[C@@H]1O |
| 32 (≈ 24.4 µM) | 2 (≈ 1.53 µM) | 8 (≈ 6.11 µM) | 16 (≈ 12.2 µM) | 500 (≈ 382 µM) | > 500 | < 0.1 | < 0.05 | < 0.01 | 64 (≈ 48.9 µM) | NC[C@@H]1O[C@H](O[C@H]2[C@@H](O)[C@H](O[C@@H]3[C@@H](O)[C@H](N)C[C@H](N)[C@H]3O[C@H]3O[C@H](CN)[C@@H](O)[C@H](O)[C@H]3N)O[C@@H]2CNC(=O)CCC(=O)NC[C@H]2O[C@@H](O[C@@H]3[C@@H](O)[C@H](N)C[C@H](N)[C@H]3O[C@H]3O[C@H](CN)[C@@H](O)[C@H](O)[C@H]3N)[C@H](O)[C@@H]2O[C@H]2O[C@@H](CN)[C@@H](O)[C@H](O)[C@H]2N)[C@H](N)[C@@H](O)[C@@H]1O |
| 16 (≈ 20 µM) | 2 (≈ 2.5 µM) | 8 (≈ 10 µM) | 16 (≈ 20 µM) | ≥ 2000 | 322 | 0.57 | 0.29 | 0.1 | 64 (≈ 80 µM) | NC[C@@H]1O[C@H](O[C@H]2[C@@H](O)[C@H](O[C@@H]3[C@@H](O)[C@H](N)C[C@H](N)[C@H]3O[C@H]3O[C@H](CN)[C@@H](O)[C@H](O)[C@H]3N)O[C@@H]2CNC(=O)[C@@H](N)Cc2c[nH]c3ccccc23)[C@H](N)[C@@H](O)[C@@H]1O |
| 16 (≈ 22 µM) | 4 (≈ 5.51 µM) | 8 (≈ 11 µM) | 16 (≈ 22 µM) | ≥ 2000 | 48 | 0.95 | 0.48 | 1 | 64 (≈ 88.2 µM) | CCCCCCC(=O)NC[C@H]1O[C@@H](O[C@@H]2[C@@H](O)[C@H](N)C[C@H](N)[C@H]2O[C@H]2O[C@H](CN)[C@@H](O)[C@H](O)[C@H]2N)[C@H](O)[C@@H]1O[C@H]1O[C@@H](CN)[C@@H](O)[C@H](O)[C@H]1N |
| 32 (≈ 38.3 µM) | 4 (≈ 4.79 µM) | 16 (≈ 19.1 µM) | 32 (≈ 38.3 µM) | ≥ 2000 | 160 | 0.41 | 0.21 | 0.13 | 125 (≈ 150 µM) | CC(=O)NCC1CN(Cc2cn(C[C@H]3O[C@@H](O[C@@H]4[C@@H](O)[C@H](N)C[C@H](N)[C@H]4O[C@H]4O[C@H](CN)[C@@H](O)[C@H](O)[C@H]4N)[C@H](O)[C@@H]3O[C@H]3O[C@@H](CN)[C@@H](O)[C@H](O)[C@H]3N)nn2)C(=O)O1 (stereo not given in full) |
| 32 (≈ 42.7 µM) | 4 (≈ 5.33 µM) | 8 (≈ 10.7 µM) | 16 (≈ 21.3 µM) | 500 (≈ 667 µM) | 127 | 0.75 | 0.38 | 0.3 | 32 (≈ 42.7 µM) | CCCCCCc1cn(C[C@H]2O[C@@H](O[C@@H]3[C@@H](O)[C@H](N)C[C@H](N)[C@H]3O[C@H]3O[C@H](CN)[C@@H](O)[C@H](O)[C@H]3N)[C@H](O)[C@@H]2O[C@H]2O[C@@H](CN)[C@@H](O)[C@H](O)[C@H]2N)nn1 |
| 8 (≈ 11.4 µM) | 1 (≈ 1.43 µM) | 8 (≈ 11.4 µM) | 16 (≈ 22.8 µM) | ≥ 2000 | 42 | 1.01 | 0.51 | 1.2 | 32 (≈ 45.7 µM) | NC[C@@H]1O[C@H](O[C@H]2[C@@H](O)[C@H](O[C@@H]3[C@@H](O)[C@H](N)C[C@H](N)[C@H]3O[C@H]3O[C@H](CN)[C@@H](O)[C@H](O)[C@H]3N)O[C@@H]2CNC(=O)[C@@H](N)CO)[C@H](N)[C@@H](O)[C@@H]1O |
| 8 (≈ 11.5 µM) | 1 (≈ 1.44 µM) | 16 (≈ 23 µM) | 16 (≈ 23 µM) | 1000 (≈ 1440 µM) | 111 | 0.68 | 0.34 | 0.3 | 64 (≈ 92.1 µM) | NCc1cn(C[C@H]2O[C@@H](O[C@@H]3[C@@H](O)[C@H](N)C[C@H](N)[C@H]3O[C@H]3O[C@H](CN)[C@@H](O)[C@H](O)[C@H]3N)[C@H](O)[C@@H]2O[C@H]2O[C@@H](CN)[C@@H](O)[C@H](O)[C@H]2N)nn1 |
